Reference: ChEMBL document CHEMBL6071151, “Discovery of Inhibitors Targeting Protein-Protein Interaction between Bacterial RNA Polymerase and NusG as Novel Antimicrobials” (J Med Chem, 2024)
≈ marks a conversion by molar mass, not a printed value. Calls of active or inactive are those of the source.

Columns and labels:
[1] = test system: Streptococcus pneumoniae; assay: Antimicrobial activity against Streptococcus pneumoniae clinical isolate CUHK-X04 assessed as reduction in microbial growth measured after 20 hrs by CLSI based broth microdilution method; type: functional
[2] = test system: Streptococcus agalactiae; assay: Antimicrobial activity against Streptococcus agalactiae ATCC 12386 assessed as reduction in microbial growth measured after 20 hrs by CLSI based broth microdilution method; type: functional
[3] = test system: Staphylococcus epidermidis; assay: Antimicrobial activity against Staphylococcus epidermidis ATCC 12228 assessed as reduction in microbial growth measured after 20 hrs by CLSI based broth microdilution method; type: functional
[4] = test system: Streptococcus pneumoniae; assay: Antimicrobial activity against Streptococcus pneumoniae TCH8431 (HM-145) assessed as reduction in microbial growth measured after 20 hrs by CLSI based broth microdilution method; type: functional
[5] = test system: Streptococcus pyogenes; assay: Antimicrobial activity against Streptococcus pyogenes ATCC 19615 assessed as reduction in microbial growth measured after 20 hrs by CLSI based broth microdilution method; type: functional
[6] = test system: Staphylococcus saprophyticus; assay: Antimicrobial activity against Staphylococcus saprophyticus ATCC 15305 assessed as reduction in microbial growth measured after 20 hrs by CLSI based broth microdilution method; type: functional
[7] = test system: Escherichia coli; assay: Antimicrobial activity against Escherichia coli ATCC 25922 assessed as reduction in microbial growth measured after 20 hrs by CLSI based broth microdilution method; type: functional
How it was run: (§1)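 Broth microdilution per CLSI in cation-adjusted Mueller-Hinton broth. Two-fold serial dilutions from 256 to 0.25 μg/mL, inoculum about 5 × 10⁵ CFU/mL. Read after 20 h at 37 °C. MIC is the lowest concentration with no visible growth. Run in duplicate.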

[8] = test system: Klebsiella pneumoniae; assay: Antimicrobial activity against Klebsiella pneumoniae ATCC 700603 assessed as reduction in microbial growth measured after 20 hrs by CLSI based broth microdilution method; type: functional; how it was run: as §1
[9] = test system: Staphylococcus aureus; assay: Antimicrobial activity against Staphylococcus aureus ATCC 29213 assessed as reduction in microbial growth measured after 20 hrs by CLSI based broth microdilution method; type: functional; how it was run: as §1
[10] = test system: Pseudomonas aeruginosa; assay: Antimicrobial activity against Pseudomonas aeruginosa ATCC 27853 assessed as reduction in microbial growth measured after 20 hrs by CLSI based broth microdilution method; type: functional; how it was run: as §1
[11] = test system: Streptococcus pneumoniae; assay: Antimicrobial activity against Streptococcus pneumoniae clinical isolate CUHK-X01 assessed as reduction in microbial growth measured after 20 hrs by CLSI based broth microdilution method; type: functional
[12] = test system: Streptococcus pneumoniae; assay: Antimicrobial activity against Streptococcus pneumoniae ATCC 49619 assessed as reduction in microbial growth measured after 20 hrs by CLSI based broth microdilution method; type: functional
[13] = test system: Acinetobacter baumannii; assay: Antimicrobial activity against Acinetobacter baumannii ATCC 19606 assessed as reduction in microbial growth measured after 20 hrs by CLSI based broth microdilution method; type: functional; how it was run: as §1
[14] = test system: Streptococcus pneumoniae; assay: Antimicrobial activity against Streptococcus pneumoniae clinical isolate CUHK-X02 assessed as reduction in microbial growth measured after 20 hrs by CLSI based broth microdilution method; type: functional
[15] = test system: Staphylococcus aureus; assay: Antimicrobial activity against Staphylococcus aureus ATCC 25923 assessed as reduction in microbial growth measured after 20 hrs by CLSI based broth microdilution method; type: functional; how it was run: as §1
[16] = test system: Streptococcus pneumoniae; assay: Antimicrobial activity against Streptococcus pneumoniae clinical isolate CUHK-X03 assessed as reduction in microbial growth measured after 20 hrs by CLSI based broth microdilution method; type: functional
[17] = test system: Enterococcus faecalis; assay: Antimicrobial activity against Enterococcus faecalis ATCC 19433 assessed as reduction in microbial growth measured after 20 hrs by CLSI based broth microdilution method; type: functional; how it was run: as §1
[18] = test system: Streptococcus pneumoniae; assay: Antimicrobial activity against Streptococcus pneumoniae NP112 (NR-19213) assessed as reduction in microbial growth measured after 20 hrs by CLSI based broth microdilution method; type: functional
[19] = test system: Enterobacter cloacae; assay: Antimicrobial activity against Enterobacter cloacae ATCC 13047 assessed as reduction in microbial growth measured after 20 hrs by CLSI based broth microdilution method; type: functional; how it was run: as §1
[20] = test system: Bacillus subtilis; assay: Antibacterial activity against Bacillus Subtilis assessed as bacterial transcription by measuring subcellular localization of MreB at 1 time MIC incubated for 30 mins by epifluorescence microscopy based analysis; type: functional, organism-based
How it was run: (§2)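 B. subtilis reporter strains expressing GFP fusions, grown overnight on selective LB agar at 37 °C, then overnight in LB with selective antibiotic and xylose, 37 °C, 180 rpm. Cells mounted on 1.2% agarose, imaged by epifluorescence with 100×/1.45 oil objective, FITC (525/50) filter.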

[21] = test system: Bacillus subtilis; assay: Antibacterial activity against Bacillus Subtilis assessed as bacterial transcription by measuring delocalization of GFP-tagged RpsB at 1 time MIC incubated for 30 mins by epifluorescence microscopy based analysis; type: functional, organism-based; how it was run: as §2
[22] = Inhibition of Bacillus subtilis LgBiT-fused NusG/C-terminal SmBit fused […] CH protein-protein interaction using […] incubated for 20 mins by luminescence based analysis
How it was run: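 Split-nanoluciferase competition assay with His-tagged proteins expressed in E. coli BL21(DE3) and Ni-purified. C-SmBiT-β'CH (250 nM in PBS) was preincubated with compound for 10 min at 37 °C. N-LgBiT-NusG (250 nM in PBS) was then added and incubated 10 min at 37 °C. Nano-Glo substrate was added and luminescence read. IC50 determined. Triplicate with technical repeats.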

[23] = test system: Bacillus subtilis; assay: Antibacterial activity against Bacillus Subtilis assessed as bacterial transcription by measuring delocalization of GFP-tagged RpsB from cell poles towards midcell at 1 time MIC incubated for 30 mins by epifluorescence microscopy based analysis; type: functional, organism-based; how it was run: as §2
[24] = test system: Escherichia coli; assay: Upregulation of cat gene transcription level in Escherichia coli K12 transformed with pSL103 at 1/8 to 1/4 times MIC measured after 30 mins; type: functional
How it was run: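 Cells lysed with lysozyme in TE, total RNA extracted and reverse transcribed. cat transcript quantified by SYBR Green qPCR, 40 cycles, normalised to gyrB by ΔCT. Triplicates, unpaired t-test.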

[25] = test system: Staphylococcus aureus; assay: Antimicrobial activity against Staphylococcus aureus ATCC 25923 measuring eradication of bacteria at 4 to 16 times MIC measured over 6 hrs by time-kill assay; type: functional
How it was run: (§3)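 S. aureus (ATCC 25923 or CA-MRSA USA300) in log phase suspended at about 1.5×10^6 CFU/mL in CA-MHB containing compound at multiples of MIC, with a drug-free broth control. Cultures held at 37 °C, aerobic, shaking at 180 rpm. Samples taken at 0, 2, 4 and 6 h, 10-fold diluted in PBS and spotted on Columbia blood agar. Colonies counted after overnight 37 °C as CFU/mL. Triplicate.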

[26] = test system: Staphylococcus aureus; assay: Antimicrobial activity against Staphylococcus aureus ATCC 25923 assessed as reduction in bacterial growth at 4 to 16 times MIC measured over 6 hrs by time-kill assay relative to control; type: functional; parameters: scale not given: the % may be the effect or the level left; how it was run: as §3
[27] = test system: Staphylococcus aureus; assay: Antimicrobial activity against Staphylococcus aureus ATCC 25923 assessed as reduction in bacterial count at 1 times MIC measured after 4 to 6 hrs by time-kill assay; type: functional, organism-based; conditions: time 4-6 hrs
[28] = test system: Staphylococcus aureus; assay: Antimicrobial activity against community-associated methicillin-resistant Staphylococcus aureus USA300 assessed as reduction in bacterial count below the detectable threshold at 4 to 16 times MIC measured after 4 hrs by time-kill assay; type: functional, organism-based; how it was run: as §3
[29] = test system: Staphylococcus aureus; assay: Antimicrobial activity against Staphylococcus aureus ATCC 25923 assessed as reduction in bacterial count below the detectable threshold at 4 to 16 times MIC measured within 2 hrs by time-kill assay; type: functional, organism-based
[30] = test system: Bacillus subtilis; assay: Antibacterial activity against Bacillus Subtilis assessed as bacterial transcription by measuring delocalization of NusG at 1 time MIC incubated for 30 mins by epifluorescence microscopy based analysis; type: functional, organism-based; how it was run: as §2
[31] = test system: Staphylococcus aureus; assay: Antimicrobial activity against community-associated methicillin-resistant Staphylococcus aureus USA300 assessed as reduction in bacterial count at 1 times MIC measured after 4 to 6 hrs by time-kill assay; type: functional, organism-based; conditions: time 4-6 hrs; how it was run: as §3
[32] = test system: Bacillus subtilis; assay: Antibacterial activity against Bacillus Subtilis assessed as bacterial transcription by measuring delocalization of GFP-tagged RpoC at 1 time MIC incubated for 30 mins by epifluorescence microscopy based analysis; type: functional, organism-based; how it was run: as §2
[33] = test system: Staphylococcus aureus; assay: Antimicrobial activity against Staphylococcus aureus ATCC 25923 assessed as inhibition of microbial growth at 1 times MIC measured after 2 hrs by time-kill assay; type: functional, organism-based
[34] = test system: Escherichia coli; assay: Antimicrobial activity against Escherichia coli K12 transformed with pSL103 assessed as reduction in bacterial growth measured after 30 mins; type: functional; conditions: K12, 0.5 h
[35] = test system: Staphylococcus aureus; assay: Antimicrobial activity against community-associated methicillin-resistant Staphylococcus aureus USA300 assessed as inhibition of microbial growth at 1 times MIC measured after 2 hrs by time-kill assay; type: functional, organism-based; how it was run: as §3

Row | Compound | MIC [1] [µg/mL] | MIC [2] [µg/mL] | MIC [3] [µg/mL] | MIC [4] [µg/mL] | MIC [5] [µg/mL] | MIC [6] [µg/mL] | MIC [7] [µg/mL] | MIC [8] [µg/mL] | MIC [9] [µg/mL] | MIC [10] [µg/mL] | MIC [11] [µg/mL] | MIC [12] [µg/mL] | MIC [13] [µg/mL] | MIC [14] [µg/mL] | MIC [15] [µg/mL] | MIC [16] [µg/mL] | MIC [17] [µg/mL] | MIC [18] [µg/mL] | MIC [19] [µg/mL] | also measured
1 | CO[C@H]1/C=C/O[C@@]2(C)Oc3c(C)c(O)c4c(O)c(c(/C=N/N5CCN(C)CC5)c(O)c4c3C2=O)NC(=O)/C(C)=C\C=C\[C@H](C)[C@H](O)[C@@H](C)[C@@H](O)[C@@H](C)[C@H](OC(C)=O)[C@@H]1C | – | – | – | – | – | – | – | – | – | – | – | – | – | – | – | – | – | – | – | Activity [20]: Active; Activity [21]: Active
2 | H-EGRVATSLREHIKLHN-OH | – | – | – | – | – | – | – | – | – | – | – | – | – | – | – | – | – | – | – | IC50 [22]: 195 µM
3 | O=C(N[C@H](CO)[C@H](O)c1ccc([N+](=O)[O-])cc1)C(Cl)Cl | – | – | – | – | – | – | – | – | – | – | – | – | – | – | – | – | – | – | – | Activity [23]: Active
4 | CN(C)[C@@H]1C(O)=C(C(N)=O)C(=O)[C@@]2(O)C(O)=C3C(=O)c4c(O)cccc4[C@@](C)(O)[C@H]3C[C@@H]12 | – | – | – | – | – | – | – | – | – | – | – | – | – | – | – | – | – | – | – | Activity [23]: Active
5 | OC(CNCCNc1ccccc1C(F)(F)F)CSc1ccc(C(F)(F)F)cc1 (stereo unspecified) | 2 | 16 | 8 | 2 | 8 | 2 | 64 | > 256 | 4 | > 256 | 1 | 1 | > 256 | 4 | 4 | 8 | 8 | 4 | 32 | Activity [24]: Active; Activity [25]: <200 CFU/ml; Activity [26]: 100%; Activity [27]: Active; Activity [28]: Active; Activity [29]: Active; Activity [30]: Active; Activity [20]: Active; Activity [21]: Active; Activity [31]: Active; Activity [32]: Active; Activity [33]: Active; IC50 [22]: 142 µM; MIC [34]: 16 µg/mL (≈ 36.5 µM); Activity [35]: Active

Continued, in another order:

Row | MIC [1] [µg/mL] | MIC [2] [µg/mL] | MIC [3] [µg/mL] | MIC [4] [µg/mL] | MIC [5] [µg/mL] | MIC [6] [µg/mL] | MIC [7] [µg/mL] | MIC [8] [µg/mL] | MIC [9] [µg/mL] | MIC [10] [µg/mL] | MIC [11] [µg/mL] | MIC [12] [µg/mL] | MIC [13] [µg/mL] | MIC [14] [µg/mL] | MIC [15] [µg/mL] | MIC [16] [µg/mL] | MIC [17] [µg/mL] | MIC [18] [µg/mL] | MIC [19] [µg/mL] | Compound | also measured
6 | 8 | 16 | 16 | 4 | 16 | 8 | 16 | > 256 | 16 | > 256 | 16 | 4 | 16 | 8 | 8 | 16 | 16 | 16 | 32 | OC(CNCCNc1ccccc1C(F)(F)F)COc1ccc(C(F)(F)F)cc1 (stereo unspecified) | –
7 | 8 | 8 | 8 | 8 | 8 | 8 | 16 | > 256 | 16 | > 256 | 16 | 8 | 16 | 16 | 16 | 8 | 16 | 16 | 32 | OC(CNCCOc1ccccc1C(F)(F)F)COc1ccc(C(F)(F)F)cc1 (stereo unspecified) | –
8 | 8 | 8 | 4 | 4 | 8 | 4 | 32 | > 256 | 8 | > 256 | 8 | 4 | > 256 | 8 | 8 | 4 | 8 | 8 | > 256 | OC(CNCCSc1ccccc1C(F)(F)F)CSc1ccc(C(F)(F)F)cc1 (stereo unspecified) | –
